Hits are enriched below; roughly 2.8% of the tested compounds scored in any of these assays.
PAFAH1B3 FP inh: inhibitors of human PAFAH1B3. Q15102. recombinant PAFAH1B3, FP-rhodamine probe, fluorescence polarization. inhibition, % at 3.39 µM. actives 0.28% (n = 340,000). AID 492972;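 active = inhibition above the screen-wide average of all tested compounds plus 3 SD, cut at about 25% in these data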
Target sequence (Q15102 whole entry, looked up): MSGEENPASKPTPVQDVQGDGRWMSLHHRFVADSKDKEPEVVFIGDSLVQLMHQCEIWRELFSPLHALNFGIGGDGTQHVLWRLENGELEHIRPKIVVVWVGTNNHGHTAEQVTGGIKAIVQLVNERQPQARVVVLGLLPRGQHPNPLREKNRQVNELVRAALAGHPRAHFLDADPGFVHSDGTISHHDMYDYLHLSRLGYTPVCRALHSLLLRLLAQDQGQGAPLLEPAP
PAFAH2 FP inh: PAFAH2 (human) inhibition. Q99487. actives 0.99% (n = 340,000). inhibition, % at 3.39 µM. recombinant PAFAH2, FP-rhodamine activity probe, fluorescence polarization;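 active = inhibition above the mean over all tested compounds plus 3 SD, cut at about 30% in these data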;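 note: inhibitors block probe labeling of enzyme so polarization drops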
mABHD4 FP: inhibits mouse alpha/beta hydrolase domain 4 | Q8VD66 | purified mABHD4, FP-Rh probe fluorescence polarization | inhibition, % at 8.92 µM | actives 0.54% (n = 370,000) | AID 720543;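 active = inhibition exceeding the mean over every tested compound plus 3 SD, cut at about 30% in these data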
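Assay system: mouse ABHD4 enzyme, wild type / Also added: fluorescent activity-based probe FP-Rh / Doses: single nominal dose of 8.92 µM, 0.89% DMSO final / Timing: 45 min compound pre-incubation plus 60 min probe step, 25 °C / Signal: FP readout, ex 525 nm / em 598 nm / Control set: S159A mutant/DMSO as 100%, compound-well median as 0%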
PAFAH1B2 FP inh: inhibitors of human PAFAH1B2. AID 492953. P68402. inhibition, % at 3.39 µM. recombinant PAFAH1B2, FP-rhodamine activity probe, fluorescence polarization. actives 1.2% (n = 340,000);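 active = inhibition above the mean of all tested compounds plus 3 SD, cut at about 24% in these data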
HTRA1 inhibitor: blocks human HTRA1 serine peptidase. Q92743. recombinant HTRA1, FP-rhodamine activity-based probe, fluorescence polarization. inhibition, % at 5.96 µM. actives 0.5% (n = 340,000). AID 504803; in the data active = inhibition above about 36%
pPAFAH inh: inhibitors of human plasma PAF acetylhydrolase (pPAFAH) | Q13093 | recombinant pPAFAH, FP-rhodamine probe fluorescence polarization | inhibition, % at 3.39 µM | actives 1.5% (n = 330,000) | AID 463082;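 active = inhibition above the mean inhibition across the screen plus 3 SD, cut at about 25% in these data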;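 note: inhibitors block binding of the rhodamine activity-based probe so polarization drops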
Target sequence (Q13093 whole entry, looked up): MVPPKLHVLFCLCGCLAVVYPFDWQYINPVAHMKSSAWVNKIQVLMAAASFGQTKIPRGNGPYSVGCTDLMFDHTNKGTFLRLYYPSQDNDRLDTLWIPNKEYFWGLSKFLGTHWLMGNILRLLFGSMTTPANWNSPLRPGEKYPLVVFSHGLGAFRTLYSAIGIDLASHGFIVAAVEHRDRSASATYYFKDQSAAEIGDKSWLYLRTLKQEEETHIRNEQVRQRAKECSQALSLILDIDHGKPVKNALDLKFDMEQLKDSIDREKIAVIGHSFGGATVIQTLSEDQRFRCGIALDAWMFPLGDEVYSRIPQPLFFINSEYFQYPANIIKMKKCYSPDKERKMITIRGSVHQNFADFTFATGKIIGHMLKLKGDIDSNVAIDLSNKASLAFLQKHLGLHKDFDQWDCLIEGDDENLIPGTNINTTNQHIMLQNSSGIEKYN
Numbers stand for hits; i = inactive; nt = no result given.

SMILES | PAFAH1B3 FP inh | PAFAH2 FP inh | mABHD4 FP | PAFAH1B2 FP inh | HTRA1 inhibitor | pPAFAH inh
O=C(Cc1ccc(Br)cc1)c1ccc(O)cc1O | i | i | i | 82 | i | i
CCOc1ccc(S(=O)(=O)Nc2ccc(C(=O)NCC3(N4CCCCC4)CCCCC3)cc2)cc1 | i | i | i | i | i | i
CCOC(=O)Nc1ccc(C)cc1NC(=O)OCC | i | i | i | i | i | i
COc1ccccc1NC(=O)c1cc2c(CO)cnc(C)c2oc1=Nc1cccc(C(N)=O)c1 | i | i | i | i | i | 25
Cc1ccc(-c2noc(CSc3nnc(CCc4ccccc4)n3-c3ccccc3)n2)cc1 | i | i | i | i | i | i
CC(=O)N(\C=C/C=C/C=C1\Sc2ccccc2C1=O)c1ccccc1 | i | i | i | i | i | 30
O=[N+]([O-])c1ccc(S(=O)(=O)Nc2nc(-c3ccccc3)cs2)cc1 | i | i | i | i | i | i
Cc1ccc(N=C2NC(=O)/C(=C/c3cccn3C)S2)c(C)c1 | i | i | i | i | i | 25.3
CCOc1cc(/C=C(/NC(C)=O)C(=O)O)cc(Cl)c1OCc1ccc(Br)cc1 | i | i | i | i | i | 31
Cn1c(=O)n(CCCOc2ccc(Br)cc2)c2ccccc21 | i | i | i | i | i | 32
CCOC(=O)[C@@]12CCC3=C1N(CCC3)C(=O)[C@H](CC(=O)NCc1cccc(C(F)(F)F)c1)C2 | nt | nt | i | nt | nt | nt
CCOC(=O)Cc1cc(=O)n2[nH]c(C)c(-c3ccccc3)c2n1 | i | i | i | i | i | i
COc1cccc(NC(=O)C2C3CC4OC(=O)C2C4C3)c1 (configuration not stated) | i | i | i | i | i | i
COc1ccc(C)cc1NC(=O)CN1CCN(S(=O)(=O)c2ccc(Cl)cc2)CC1 | i | i | i | 28 | i | i
O=C(Nc1ccc(N2CCCC2)cc1)c1ccc2ccccc2c1 | i | i | i | i | i | 34
Cc1ccccc1NC(=O)C[C@H]1CC[C@H]2[C@@H](COc3ccc(NC(=O)Nc4ccccc4)cc3C(=O)N2C)O1 | nt | nt | i | nt | nt | nt
CC(=O)N1CCCN(S(=O)(=O)c2ccc3c(c2)oc(=O)n3C)CC1 | nt | nt | i | nt | nt | nt
O=C(CSc1ccccc1)N/N=C/c1ccccc1O | i | i | i | 27 | i | i
O=C(Nc1cccc(F)c1)c1ccc2c(c1)OCO2 | i | i | i | i | i | i
CC(C)C[C@H]1COc2cccc(F)c2S(=O)(=O)N1Cc1cn(Cc2ccco2)nn1 | nt | nt | i | nt | nt | nt
Oc1ccc(/C=N/n2c(-c3ccco3)csc2=Nc2cccnc2)c(O)c1 | i | i | i | i | i | i
Nc1ccc(CSc2ccccc2)cc1 | i | i | i | 32 | i | nt
COc1ccc(NC(=O)COC(=O)/C=C/c2ccccc2[N+](=O)[O-])cc1OC | i | i | i | i | i | 30
c1ccc(-c2c[nH]c3cccc(C4CCCCC4)c23)cc1 | nt | nt | i | nt | nt | nt
O=c1[nH]c(CN2CCN(S(=O)(=O)c3ccc(Cl)cc3)CC2)nc2cc(Cl)ccc12 | i | i | i | 24 | i | i
SMILES | PAFAH1B3 FP inh | PAFAH2 FP inh | mABHD4 FP | PAFAH1B2 FP inh | HTRA1 inhibitor | pPAFAH inh
O=C(O)CCN1C(=O)/C(=C\c2cccc(OCc3ccccc3)c2)SC1=S | i | i | i | 27 | i | i
O=C(O)CCC(=O)N1CCN(c2nc(-c3ccccc3)c3cc(Br)ccc3n2)CC1 | i | i | i | i | i | i
CCOC(=O)c1c(NC(=O)/C=C/C(=O)O)sc(C)c1-c1ccc(C(C)(C)C)cc1 | i | i | i | i | i | 33
O=C(O)c1ccc(N2C(=O)/C(=C/C=C/c3ccccc3)SC2=S)cc1 | i | i | i | i | i | i
Cc1ccc(C(CCN(Cc2ccccc2)C(=O)c2ccco2)c2ccco2)cc1 (configuration not stated) | i | i | i | i | i | 30.2
CC(C)C(=O)Oc1ccc(CO)cc1[C@H](CCN(C(C)C)C(C)C)c1ccccc1 | nt | nt | i | nt | nt | nt
O=C(OC12CCCN(C1)/C(=C/c1ccc(Cl)cc1)C2)C1CCCCC1 (configuration not stated) | nt | nt | i | nt | nt | nt
CCOC(=O)c1ccccc1NC(=O)CSc1nnc(C)c(=O)[nH]1 | i | i | i | 34 | i | i
NC(=O)c1ccc(N=C2C(=O)Nc3ccc([N+](=O)[O-])cc32)cc1 | 56 | i | i | i | i | i
O=C(COC(=O)c1ccc([N+](=O)[O-])s1)NCc1ccc(F)cc1 | 44 | 53 | i | i | i | 26
C[C@H]1COc2cc(Br)ccc2S(=O)(=O)N1Cc1cn(CCC2OCCCO2)nn1 | nt | nt | i | nt | nt | nt
COc1ccc2[nH]c(C(=O)O)c(CCNC(C)=O)c2c1 | i | i | i | i | i | i
C=CCN1C(=O)C(Cc2ccc(OC)cc2)S/C1=N/N=C/c1ccco1 (configuration not stated) | i | i | i | i | i | 28
C/C(=N/NC(=O)c1cc2ccccc2cc1O)c1ccco1 | i | i | i | i | i | 40
CCNC(=S)NNC(=O)CSc1nnc(SCc2cccc3ccccc23)s1 | nt | nt | i | nt | nt | nt
COc1cccc(C(=O)O/N=C(\N)c2ccc(C)cc2)c1 | i | i | i | i | i | i
O=C(O)c1nn(CCOc2ccc(Br)cc2)c(=O)c2ccccc12 | i | i | i | 26.8 | i | i
C=CCN=C1NC(c2ccccc2C(F)(F)F)C(C(=O)OC)=C(C)N1Cc1ccccc1C(F)(F)F (configuration not stated) | nt | nt | i | nt | nt | nt
O=C1[C@H](Cc2ccccc2)NCC=CC[C@H](c2ccc(Cl)cc2)N1Cc1ccccc1 | i | i | i | 27.4 | i | nt
c1ccc2c(c1)[nH]c1ccccc12 | i | i | i | 25 | i | i
CCC(=O)N1CCc2cc(Br)c(S(=O)(=O)NCCCN(C)Cc3ccccc3)cc21 | nt | nt | i | nt | nt | nt
O=C(COC(=O)c1ccc2c(c1)OCCO2)Nc1ccccc1C(F)(F)F | nt | nt | i | nt | i | nt
CN(Cc1ccccc1)C(=O)c1ccco1 | i | i | i | i | i | i
